Data as given in ChEMBL document CHEMBL3526048, “In vitro metabolism of rivoglitazone, a novel peroxisome proliferator-activated receptor γ agonist, in rat, monkey, and human liver microsomes and freshly isolated hepatocytes” (Drug Metab Dispos, 2011).

Key:
[1] = biological target: Cytochrome P450 2D6 (Homo sapiens, UniProt P10635); experiment: Activity of human CYP2D6 expressed in microsomes isolated from baculovirus infected insect cell assessed as enzyme-mediated 2-mercapto-3-(4-((6-methoxy-1-methyl-1H-benzo[d]imidazol-2-yl)methoxy)phenyl)propanamide formation at 20 uM after 2 hrs by radio-HPLC/LC-MS/MS analysis in presence of NADPH-generating system and NADPH-generating system/SAM; format: ADME
Cytochrome P450 2D6, sequence (P10635 whole entry): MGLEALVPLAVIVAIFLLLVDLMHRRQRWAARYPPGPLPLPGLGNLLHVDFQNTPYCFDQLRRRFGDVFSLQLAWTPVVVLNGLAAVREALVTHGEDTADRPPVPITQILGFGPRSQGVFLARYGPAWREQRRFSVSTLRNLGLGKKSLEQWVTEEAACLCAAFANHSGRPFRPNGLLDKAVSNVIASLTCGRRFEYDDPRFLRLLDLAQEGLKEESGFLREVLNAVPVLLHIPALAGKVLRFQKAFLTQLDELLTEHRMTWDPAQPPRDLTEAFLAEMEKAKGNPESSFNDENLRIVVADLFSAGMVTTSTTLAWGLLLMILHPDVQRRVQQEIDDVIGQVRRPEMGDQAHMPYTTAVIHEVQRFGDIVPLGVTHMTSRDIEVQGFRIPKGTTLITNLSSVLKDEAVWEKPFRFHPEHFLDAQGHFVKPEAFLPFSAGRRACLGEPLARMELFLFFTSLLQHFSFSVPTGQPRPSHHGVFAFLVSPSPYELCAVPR

[2] = biological target: Cytochrome P450 3A5 (Homo sapiens, UniProt P20815); experiment: Activity of human CYP3A5 expressed in microsomes isolated from baculovirus infected insect cell assessed as enzyme-mediated 3-(4-((6-methoxy-1-methyl-1H-benzo[d]imidazol-2-yl)methoxy)phenyl)-2-(methylsulfinyl)propanamide formation at 20 uM after 2 hrs by radio-HPLC/LC-MS/MS analysis in presence of NADPH-generating system/SAM; format: ADME
Cytochrome P450 3A5, sequence (P20815 whole entry): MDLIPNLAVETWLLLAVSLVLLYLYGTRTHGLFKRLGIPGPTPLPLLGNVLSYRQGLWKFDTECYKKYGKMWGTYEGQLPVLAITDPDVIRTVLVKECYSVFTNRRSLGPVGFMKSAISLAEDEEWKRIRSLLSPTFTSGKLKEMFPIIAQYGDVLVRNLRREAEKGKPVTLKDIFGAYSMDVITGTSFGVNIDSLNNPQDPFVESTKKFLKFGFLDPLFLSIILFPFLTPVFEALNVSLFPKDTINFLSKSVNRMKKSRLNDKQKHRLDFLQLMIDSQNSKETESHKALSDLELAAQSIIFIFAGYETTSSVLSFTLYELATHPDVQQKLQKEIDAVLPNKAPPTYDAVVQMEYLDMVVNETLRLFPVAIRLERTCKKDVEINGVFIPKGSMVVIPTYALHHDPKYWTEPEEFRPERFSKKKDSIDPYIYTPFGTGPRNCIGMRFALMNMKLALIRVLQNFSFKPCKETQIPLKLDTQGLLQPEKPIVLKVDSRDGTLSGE
Procedure, shortened: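 cDNA-expressed human CYP3A5 in baculovirus-insect-cell microsomes (1 mg/ml protein) was incubated with [¹⁴C]rivoglitazone (20 μM) in 50 mM potassium phosphate (pH 7.4) or 100 mM Tris-HCl (pH 7.5). NADPH-generating system: 2 mM NADP⁺, 20 mM glucose 6-phosphate, 2 units/ml G6PDH, 10 mM MgCl₂. Incubation ran 2 h at 37°C with shaking; insect-cell control supersomes served as control. Acetonitrile stop, supernatant concentrated, then radio-HPLC, LC-MS and LC-MS/MS.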

[3] = biological target: T1, Cytochrome P450 2C8 (Homo sapiens, UniProt P10632); experiment: Activity of human CYP2C8 expressed in microsomes isolated from baculovirus infected insect cell assessed as enzyme-mediated 3-(4-((6-methoxy-1-methyl-1H-benzo[d]imidazol-2-yl)methoxy)phenyl)-2-(methylsulfonyl)propanamide formation at 20 uM after 2 hrs by radio-HPLC/LC-MS/MS analysis in presence of NADPH-generating system/SAM; format: ADME
T1 sequence (P10632 whole entry): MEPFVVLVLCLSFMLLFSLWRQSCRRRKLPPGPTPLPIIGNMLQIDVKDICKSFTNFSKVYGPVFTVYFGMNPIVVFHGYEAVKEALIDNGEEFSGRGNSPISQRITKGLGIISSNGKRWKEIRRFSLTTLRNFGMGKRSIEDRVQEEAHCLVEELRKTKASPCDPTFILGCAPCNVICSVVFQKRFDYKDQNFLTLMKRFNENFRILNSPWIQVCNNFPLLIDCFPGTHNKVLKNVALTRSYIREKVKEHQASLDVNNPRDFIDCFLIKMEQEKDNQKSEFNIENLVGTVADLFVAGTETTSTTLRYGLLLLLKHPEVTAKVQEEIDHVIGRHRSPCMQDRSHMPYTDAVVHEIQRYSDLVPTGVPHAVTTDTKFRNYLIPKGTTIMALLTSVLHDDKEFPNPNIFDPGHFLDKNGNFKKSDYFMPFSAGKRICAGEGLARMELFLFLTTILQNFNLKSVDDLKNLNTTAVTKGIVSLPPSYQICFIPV

[4] = biological target: T2, Cytochrome P450 1A2 (Homo sapiens, UniProt P05177); experiment: Activity of human CYP1A2 expressed in microsomes isolated from baculovirus infected insect cell assessed as enzyme-mediated 5-(4-((6-hydroxy-1-methyl-1H-benzo[d]imidazol-2-yl)methoxy)benzyl)thiazolidine-2,4-dione formation at 20 uM after 2 hrs by radio-HPLC/LC-MS/MS analysis in presence of NADPH-generating system and NADPH-generating system/SAM; format: ADME
T2 sequence (P05177 whole entry): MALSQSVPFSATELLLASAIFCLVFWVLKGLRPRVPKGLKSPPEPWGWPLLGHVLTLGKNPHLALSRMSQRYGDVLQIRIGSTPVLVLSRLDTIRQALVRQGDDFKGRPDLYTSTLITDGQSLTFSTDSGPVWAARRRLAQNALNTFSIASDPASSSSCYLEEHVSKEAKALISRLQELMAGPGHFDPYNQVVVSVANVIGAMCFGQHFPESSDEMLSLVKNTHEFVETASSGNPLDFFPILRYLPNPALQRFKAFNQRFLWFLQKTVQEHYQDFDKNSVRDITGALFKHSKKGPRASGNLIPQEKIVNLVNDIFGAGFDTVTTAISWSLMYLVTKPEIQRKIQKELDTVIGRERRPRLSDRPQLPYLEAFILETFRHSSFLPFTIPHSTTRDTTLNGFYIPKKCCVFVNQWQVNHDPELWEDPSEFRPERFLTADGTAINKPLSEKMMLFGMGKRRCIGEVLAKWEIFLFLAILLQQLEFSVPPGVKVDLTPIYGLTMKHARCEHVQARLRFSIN
Procedure, shortened: (§1)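 Baculovirus/insect-cell microsomes expressing single human CYPs, 1 mg/ml protein, with 50 mM potassium phosphate (pH 7.4) or 100 mM Tris-HCl (pH 7.5). NADPH-generating system: 2 mM NADP⁺, 20 mM glucose 6-phosphate, 2 units/ml G6PDH, 10 mM MgCl₂. [¹⁴C]rivoglitazone at 20 μM, 2 h at 37°C with shaking. Control used insect-cell control supersomes. Stopped with acetonitrile; supernatant concentrated under nitrogen; metabolites analysed by radio-HPLC, LC-MS and LC-MS/MS.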

[5] = biological target: T3, UDP-glucuronosyltransferase 1A7 (Homo sapiens, UniProt Q9HAW7); experiment: Activity of human UGT1A7 expressed in microsomes isolated from baculovirus infected insect cell assessed as enzyme-mediated 2-mercapto-3-(4-((6-methoxy-1-methyl-1H-benzo[d]imidazol-2-yl)methoxy)phenyl)propanoic acid formation at 20 uM after 4 hrs by radio-HPLC/LC-MS/MS analysis in presence of UDPGA; format: ADME
T3 sequence (Q9HAW7 whole entry): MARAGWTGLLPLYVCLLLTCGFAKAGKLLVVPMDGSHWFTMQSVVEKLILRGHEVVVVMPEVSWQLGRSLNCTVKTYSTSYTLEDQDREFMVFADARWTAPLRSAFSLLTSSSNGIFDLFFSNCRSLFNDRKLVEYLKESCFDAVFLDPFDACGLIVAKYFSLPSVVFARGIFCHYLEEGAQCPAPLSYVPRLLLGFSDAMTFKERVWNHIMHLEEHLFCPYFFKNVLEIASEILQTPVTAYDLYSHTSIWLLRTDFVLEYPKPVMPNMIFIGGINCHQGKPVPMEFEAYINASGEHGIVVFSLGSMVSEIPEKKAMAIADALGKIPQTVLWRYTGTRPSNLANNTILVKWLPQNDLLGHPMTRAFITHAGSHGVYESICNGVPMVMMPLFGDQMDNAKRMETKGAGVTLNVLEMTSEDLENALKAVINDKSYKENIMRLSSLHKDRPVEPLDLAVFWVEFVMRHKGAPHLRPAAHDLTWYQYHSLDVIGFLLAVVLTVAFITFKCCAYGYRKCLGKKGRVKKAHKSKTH

[6] = biological target: T1, Cytochrome P450 2C8; experiment: Activity of human CYP2C8 expressed in microsomes isolated from baculovirus infected insect cell assessed as enzyme-mediated 2-((4-((2,4-dioxothiazolidin-5-yl)methyl)phenoxy)methyl)-1-methyl-1H-benzo[d]imidazol-6-yl hydrogen sulfate formation at 20 uM after 2 hrs by radio-HPLC/LC-MS/MS analysis; format: ADME; procedure, shortened: as §1
[7] = Drug metabolism in human hepatocytes assessed as formation of 3-(4-((6-methoxy-1-methyl-1H-benzo[d]imidazol-2-yl)methoxy)phenyl)-2-(methylthio)propanamide at 30 uM after 3 hrs by radio-HPLC/LC-MS/MS analysis in presence of NADPH-generating system/SAM; format: ADME, cell-based, Hepatocyte
[8] = Drug metabolism in human hepatocytes assessed as formation of 2-((4-((2,4-dioxothiazolidin-5-yl)methyl)phenoxy)methyl)-1-methyl-1H-benzo[d]imidazol-6-yl hydrogen sulfate at 30 uM after 3 hrs by radio-HPLC/LC-MS/MS analysis; format: ADME, cell-based, Hepatocyte
[9] = Drug metabolism in human hepatocytes assessed as formation of 5-(4-((6-methoxy-1H-benzo[d]imidazol-2-yl)methoxy)benzyl)thiazolidine-2,4-dione at 30 uM after 3 hrs by radio-HPLC/LC-MS/MS analysis in presence of NADPH-generating system and NADPH-generating system/SAM; format: ADME, cell-based, Hepatocyte

In the case of `COc1ccc2nc(COc3ccc(C[14CH]4SC(=O)NC4=O)cc3)n(C)c2c1.Cl` (racemic), the Drug metabolism [1] is reported as “metabolite_detected”, the Drug metabolism [2] is reported as “metabolite_not_detected” and the Drug metabolism [3] is reported as “metabolite_not_detected”. The Drug metabolism [4] was “metabolite_detected”, the Drug metabolism [5] was “metabolite_not_detected” and the Drug metabolism [6] was “metabolite_not_detected”. For the same compound, the Drug metabolism [7] was “metabolite_detected”, the Drug metabolism [8] was “metabolite_detected” and the Drug metabolism [9] was “metabolite_detected”.
